CHOP UPR activ: activators of apoptotic CHOP UPR arm, primary screen, cell-based, CHO-CHOP luciferase reporter, luminescence, uHTS. 330,000 compounds, 0.34% hits. activation, % at 10 µM. AID 449763, 2010. UPR activation; percent of tunicamycin response over DMSO baseline;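 active means at 10 µM dose, activation of 40% or more, normalized to positive control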;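 further: 100% = tunicamycin at 10 µg/mL and 0% = DMSO alone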
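Evaluation: % reporter activation, DMSO baseline versus tunicamycin full activation; System: CHO-CHOP luciferase reporter cell line; Input: 500 cells/well; Incubation: 6 h compound treatment, 37 °C; Measured by: Steady-Glo luciferase luminescence; Dosing: one dose, 10 µM in 0.5% DMSO; Buffer or medium: F12 medium, 10% FBS; Benchmarks: positive tunicamycin 10 µg/mL, negative DMSO alone.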
Mdm2 MdmX PPI: inhibitors of human Mdm2-MdmX association, primary screen, cell-based, luminescence, split luciferase, SaOS-2, uHTS; Protein Mdm4 (Homo sapiens) + E3 ubiquitin-protein ligase Mdm2 (Homo sapiens), …; 330,000 compounds, 3% hits; inhibition, % at 8 µM; SaOS-2 split-luciferase Mdm2/MdmX complementation; AID 485346, 2010;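 active means inhibition of at least 50% at 8 µM in the primary screen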
Mdm2 ligase inh: MDM2-luciferase reporter signal enhancers, primary screen, MDM2 E3 ligase inhibitor project, cell-based, luminescence, 1536-well; E3 ubiquitin-protein ligase Mdm2 (Homo sapiens), Q00987; cell-based MDM2 ubiquitination luciferase reporter, 2 h; 0 = plate control, 100 = twice control, blank-subtracted; signal enhancement, % at 5 µM; 210,000 compounds, 0.11% hits; AID 1230, 2008;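 active means signal enhancement of 30% or more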;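 further: luminescence tracks abundance of the self-degrading MDM2-luciferase fusion protein; higher signal means inhibition of MDM2 E3 ligase activity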
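test system = mammalian cells stably expressing self-ubiquitinating, self-degrading MDM2 E3–luciferase fusion | quantity = 2000 cells/well | incubation = cell settling 4 h, compound treatment 2 h, both 37 °C | signal = luminescence with SteadyLite reagent, 15 min at room temperature | evaluation = % enhancement relative to plate controls after blank subtraction | benchmarks = plate controls and plate blanks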
B2AR ag: beta2AR agonists driving receptor internalization, primary screen, cell-based, FAP fluorogen, flow cytometry | AID 504454, 2011 | 340,000 compounds, 0.43% hits | response, % (no concentration beside the values) | Beta-2 adrenergic receptor (Homo sapiens), P07550 | Am2.2-beta2AR cells;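 active means response above a set limit, near 3 SD of response in nonfluorescent compounds, cut at about 42% in these data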
Target sequence (P07550 whole entry, looked up): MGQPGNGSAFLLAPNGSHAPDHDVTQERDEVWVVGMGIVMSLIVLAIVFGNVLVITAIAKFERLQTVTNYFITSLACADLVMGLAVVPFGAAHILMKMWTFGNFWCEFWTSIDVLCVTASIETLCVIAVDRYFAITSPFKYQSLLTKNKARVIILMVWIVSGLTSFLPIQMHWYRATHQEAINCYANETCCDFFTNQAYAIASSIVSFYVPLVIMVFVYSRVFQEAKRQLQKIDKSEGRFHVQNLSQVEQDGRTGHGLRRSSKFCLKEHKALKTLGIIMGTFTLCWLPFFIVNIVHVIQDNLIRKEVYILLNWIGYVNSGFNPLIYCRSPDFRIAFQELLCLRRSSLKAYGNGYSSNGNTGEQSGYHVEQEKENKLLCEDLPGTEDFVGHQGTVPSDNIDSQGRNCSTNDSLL
UPR XBP1 act: activators of adaptive XBP1 UPR arm, primary screen, cell-based, CHO-XBP1 luciferase reporter, luminescence, uHTS. IRE1-XBP1 UPR activation; percent of tunicamycin response, DMSO as zero. activation, % at 20 µM. 330,000 compounds, 0.33% hits. AID 463104, 2010;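 active means versus positive control, 20 µM dose yields 30% or more activation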;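 further: 100% = tunicamycin at 10 µg/mL and 0% = DMSO only wells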
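Assay system: IRE1-XBP1 luciferase reporter CHO line. Input: 1000 cells/well. Buffer or medium: F12 with 10% serum. Doses: 20 µM, 1% DMSO. Times: overnight seeding at 37 °C, 6 h compound treatment at 37 °C. Technique: Steady-Glo luciferase glow luminescence, 10 min after reagent addition.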
Dynein transport: inhibitors of GR-EGFP nuclear translocation, primary screen, dynein cargo transport inhibitor project, imaging, high-content, 3617.4 mouse cells; test concentration mostly 20 µM; stimulated with dexamethasone, 1 µM; stronger effect = lower value; z-score, hits read low; 220,000 compounds, 0.47% hits; AID 1381, 2008;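 active means plate z-score of nuclear minus cytoplasmic receptor signal below a set negative limit, without overly bright fluorescence or cell loss, cut at about -3.5 in these data, passing the limit was not always enough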;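 further: z-score of nuclear minus cytoplasmic ring GR-EGFP intensity difference per well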
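Buffer or medium: Induction medium lacking tetracycline, stripped serum | Also added: Dexamethasone agonist, 1.0 µM final, for 30 min | Timing: 48 h induction, 1 h compound, 30 min dex at 37 °C | Detection: Formaldehyde fixation, Hoechst nuclear stain, 10x automated fluorescence imaging | Measure: Nuclear versus cytoplasmic GR-EGFP signal, averaged per well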
Mdm2 MdmX conf: Mdm2-MdmX complex disruptors, retested hits, confirmation, luminescence, single concentration; AID 489028, 2010; shares compounds with Mdm2 MdmX PPI; inhibition, % at 8 µM; Mdm2-MdmX binding, luminescent assay; 10,000 compounds, 55% hits; in the data active means inhibition above about 40%
Full FLuc ctr: full-length luciferase signal inhibition, confirmation, counter-screen for Mdm2/MdmX interaction inhibitor project, cell-based, single concentration, SaOS-2. shares compounds with Mdm2 MdmX PPI. SaOS-2 full-length luciferase counterscreen, luminescence. inhibition, % at 8 µM. 6,200 compounds, 77% hits. AID 504607, 2011;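 active means mean inhibition at 8 µM reaching about 37%, which flags the compound as non-specific, limit read from the data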;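 further: p53-null SaOS-2 cells with luciferase driven by a doxycycline-inducible promoter; compound on cells about two nights before reading with doxycycline added after day one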
Starred values were filed as active, the others as inactive; . = not tested or not shown; ! = a repeat was not active. Only some compounds are listed: those with a hit (about 3.7% of all), similar ones and a draw of the others.

SMILES	CHOP UPR activ	Mdm2 MdmX PPI	Mdm2 ligase inh	B2AR ag	UPR XBP1 act	Dynein transport	Mdm2 MdmX conf	Full FLuc ctr
C=C(C)COc1ccc(-c2n[nH]c(C)c2-c2ccc(OC)c(OC)c2)c(O)c1	0	71*	-13	16	6	1.2	54*	63*
CC(C)(C)OC(=O)C[C@H]1C/C=C\C[C@H](CC(=O)N[C@H](CO)Cc2ccccc2)C(=O)N2CCC[C@@H]2COC1=O	1	11	.	-1	-3	.	.	.
C=CC[C@@H]1C=C(C)C[C@H](C)C[C@H](OC)[C@H]2O[C@@](O)(C(=O)C(=O)N3CCCC[C@H]3C(=O)O[C@H](/C(C)=C/[C@@H]3CC[C@@H](O)[C@H](OC)C3)[C@H](C)[C@@H](O)CC1=O)[C@H](C)C[C@@H]2OC	1	16	.	.	-5	.	.	.
Cc1ccc(C(=O)Nc2ccccc2C(=O)N2CCCC(C)C2)cc1 (centres undefined)	5	17	.	0	-5	.	.	.
O=C(O)CCC(=O)N1N=C(c2ccc(Br)cc2)CC1c1cccc(Br)c1 (centres undefined)	-1	12	.	14	-5	.	.	.
CCCCn1c(=O)[nH]c(=O)c2c(C(=O)OCC)cc(-c3ccc(OC(F)F)cc3)nc21	0	57*	-18	-4	3	-0.49	32	.
OCC1=C[C@@H](O)[C@@H]2C=CO[C@@H](O[C@@H]3O[C@H](CO)[C@@H](O)[C@H](O)[C@H]3O)[C@H]12	0	11	.	1	-3	.	.	.
Cc1ccc(NC(=O)Cc2ccc3c(c2)OCCO3)cc1S(=O)(=O)N1CCCCC1	-1	0	.	0	-3	-0.71	.	.
CC(=O)c1c(C)[nH]c(C(=O)OCC(=O)Nc2cc(S(=O)(=O)N3CCCC3)ccc2Cl)c1C	2	54*	-4	-6	0	-0.81	35	.
CC1CCN(c2ccc3nnc(CCC(=O)N4CCN(c5ccc(F)cc5)CC4)n3n2)CC1	4	27	.	-15	0	.	.	.
Oc1c(CN2CCN(c3ccccn3)CC2)cc(Cl)c2cccnc12	-10	72*	-27	2	11	-0.18	71*	28
O=C(COc1ccc(F)cc1Cl)Nc1nc(-c2ccccn2)cs1	-1	74*	.	0	-2	.	70*	34
Cc1ccc(NC(=O)c2ccc([N+](=O)[O-])s2)cc1S(=O)(=O)N1CCOCC1	4	65*	.	11	1	.	25	.
COc1ccc(-c2ccc3c(c2)S(=O)(=O)c2cccc(C(=O)NCCOc4ccccc4)c2C3=O)cc1OC	13	76*	.	0	4	.	27	.
COc1ccccc1NS(=O)(=O)c1cc(NC(=O)c2[nH]c(C)c(C(C)=O)c2C)ccc1N1CCOCC1	2	61*	.	19	6	-0.73	30	.
OC(c1cc(C(F)(F)F)nc2c(Cl)cc(Cl)cc12)C1CCCCN1 (centres undefined)	3	68*	-11	31	2	0.9	42*	48*
c1ccn2cc(-c3ccc4c(c3)OCCO4)nc2c1	-7	50*	-70	-10	-14	-0.71	28	.
O=C(O)c1ccc(-c2sc(Nc3ccccc3)n[n+]2-c2ccc(F)cc2)cc1	1	18	.	-1	0	.	.	.
Cc1ccc(Cn2cc(CCC(=O)O)c3ccccc32)cc1	1	-17	.	3	-1	.	.	.
COc1ccc(N2CCN(CC(=O)Nc3ncc(C)s3)CC2)cc1	1	-9	.	4	-5	.	.	.
CCOc1ccc(C(C(=O)NCC2CCCO2)N(Cc2cccs2)C(=O)c2snc(C(N)=O)c2N)cc1 (centres undefined)	2	50*	.	6	-2	.	51*	78*
O=C1c2ccc(Cl)cc2S(=O)(=O)c2cccc(C(=O)N3CCC(Cc4ccccc4)CC3)c21	2	68*	.	23	-3	.	-3	.
Nc1c(C(=O)NC2CCCC2)c2nc3ccccc3nc2n1/N=C/c1ccco1	5	73*	3	-1	7	0.041	9	.
N#CC1(NC(=O)CN2C(=O)c3ccc([N+](=O)[O-])cc3C2=O)CCCCC1	1	-1	.	-3	-3	.	.	.
COc1ccc2cc(C3(C)NC(=O)N(CC(=O)NCC(F)(F)F)C3=O)ccc2c1 (centres undefined)	1	16	.	25	-8	.	.	.
SMILES	CHOP UPR activ	Mdm2 MdmX PPI	Mdm2 ligase inh	B2AR ag	UPR XBP1 act	Dynein transport	Mdm2 MdmX conf	Full FLuc ctr
CC(C)c1ccccc1NC(=O)COC(=O)c1cccnc1	1	-5	.	0	-4	.	.	.
Cc1ccc(C(O)(C(=O)NNc2ccc3ccccc3n2)c2ccc(C)cc2)cc1	-1	51*!	-18	-8	-2	-0.42	27	.
Cc1cc(C)c(C#N)c(SCC(=O)c2ccc(Cl)cc2Cl)n1	0	74*	-16	-8	2	-0.7	73*	70*
CC1=Nc2cc(C(=O)NCC3CCCO3)ccc2Sc2ccc(Br)cc21 (centres undefined)	0	56*	-10	3	1	0.5	60*	61*
CC1CCCC(C)N1C(=O)COC(=O)c1cncc(Br)c1 (centres undefined)	-1	9	.	-4	-1	.	.	.
O=C1c2ccccc2NC(c2ccc(-c3ccc(Br)cc3)o2)N1O (centres undefined)	-2	73*	-28	2	1	-0.91	56*	31
Cc1cc(Nc2nc3ccccc3nc2Cl)n(-c2ccccc2)n1	0	64*	0	-13	4	-0.72	59*	41*
O=C(/C=C/c1cccc(F)c1)Nc1ccc(S(=O)(=O)N2CCOCC2)cc1	0	16	.	15	-3	.	.	.
CCCN(C(=O)CCl)C1=CCCCC1	1	85*	-12	4	-8	-0.26	27	.
Cc1cccc(C(C(=O)NC2CCCC2)N(C(=O)c2csnn2)C2CC2)c1 (centres undefined)	0	3	.	1	-2	.	.	.

Source: PubChem BioAssay (several laboratories)
